In ChEMBL document CHEMBL2029346, “Discovery and synthesis of hydronaphthoquinones as novel proteasome inhibitors” (J Med Chem, 2012):
pIC50: −log10 of the molar value. Activity calls are given as the source filed them. The rule behind the calls is not given here.

Experiments:
[1] = Inhibition of chymotrypsin-like activity of proteasome by fluorogenic assay; format: subcellular
Method in brief: (§1)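 Purified rabbit 20S proteasome; CT-L activity measured by fluorogenic assay. Compounds were first screened for % CT-L inhibition, then dose-response runs gave IC50.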

[2] = Inhibition of chymotrypsin-like activity of proteasome at 10 uM by fluorogenic assay; format: subcellular; method in brief: as §1
[3] = Inhibition of trypsin-like activity of proteasome by fluorogenic assay; format: subcellular
[4] = species: Oryctolagus cuniculus; assay: Inhibition of rabbit 20S proteasome activity at 10 uM after 30 mins
Method in brief: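 Purified rabbit 20S proteasome (1.5 nM final) was preincubated with compound at 10 μM, or 0.1% DMSO vehicle, in 50 mM Tris-HCl pH 7.6 at room temperature for 30 min. Chymotrypsin-like activity was then read by fluorogenic assay before dialysis (t = 0) and normalized to the DMSO control.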

[5] = species: Oryctolagus cuniculus; assay: Irreversible inhibition of rabbit 20S proteasome activity at 10 uM after 30 mins measured after 4 hrs of dialysis
Method in brief: (§2)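 Compound at 10 μM or 0.1% DMSO was preincubated with 1.5 nM rabbit 20S proteasome in 50 mM Tris-HCl pH 7.6 for 30 min at room temperature. Mixtures were dialysed (3500 MWCO) against the same buffer at 4 °C and sampled at 0, 0.5, 1, 4, 8 and 18 h. CT-L activity was normalized to DMSO control.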

[6] = Inhibition of trypsin-like activity of proteasome at 10 uM by fluorogenic assay; format: subcellular
[7] = Inhibition of postglutamylpeptidase hydrolysis-like activity of proteasome by fluorogenic assay; format: subcellular
[8] = Inhibition of chymotrypsin-like activity of proteasome in human MDA-MB-468 cells after 48 hrs
Method in brief: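 MDA-MB-468 cells grown in DMEM with 10% FCS, penicillin/streptomycin, at 37 °C in 5% CO2. They were exposed to a range of concentrations or DMSO vehicle for 48 h, lysed in Tris pH 8.0/EDTA/NaCl/0.5% NP-40 for 30 min at 4 °C, and spun at 12000g. CT-L activity was read fluorogenically on 5 μg lysate, with lysate replacing purified proteasome.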

[9] = Inhibition of chymotrypsin-like activity of proteasome in human MDA-MB-231 cells after 48 hrs
Method in brief: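 MDA-MB-231 cells exposed to a range of concentrations or DMSO vehicle for 48 h, then lysed (Tris pH 8.0, EDTA, NaCl, 0.5% NP-40). CT-L activity was measured fluorogenically using 5 μg lysate; IC50 derived.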

[10] = species: Oryctolagus cuniculus; assay: Irreversible inhibition of rabbit 20S proteasome activity at 10 uM after 30 mins measured after 0.5 to 18 hrs of dialysis; method in brief: as §2
[11] = test system: MDA-MB-468; assay: Inhibition of chymotrypsin-like activity of proteasome in human MDA-MB-468 cells assessed as accumulation of ubiquitinated cellular proteins after 11 hrs by Western blotting
Method in brief: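 MDA-MB-468 cells (DMEM, 10% FCS, 37 °C, 5% CO2) given varying concentrations or DMSO for 11 h, then lysed in NP-40 buffer. Lysate (30 μg) was run on SDS-PAGE, transferred to nitrocellulose, probed with anti-ubiquitin, and detected by ECL.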

[12] = test system: MDA-MB-468; assay: Antiproliferative activity against human MDA-MB-468 cells after 11 hrs by MTT assay; format: functional, cell-based; conditions: MDA-MB-468, 11 h
Method in brief: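 MDA-MB-468 human breast cancer cells grown in DMEM with 10% FCS and penicillin/streptomycin at 37 °C, 5% CO₂. Cells plated, attached overnight, then exposed to varying compound concentrations or vehicle (DMSO) for 11 h.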

[13] = Inhibition of chymotrypsin-like activity of proteasome in human MDA-MB-468 cells after 11 hrs by fluorogenic assay in whole cell extracts; conditions: MDA-MB-468, 11 h

Row | pIC50 [1] | inhibition [2] | pIC50 [3] | SMILES | also measured
1 | 6.52 | > 70% | 5.15 | O=S(=O)(Nc1cc(Sc2ncn[nH]2)c(O)c2ccccc12)c1ccc(C2CCCCC2)cc1 | –
2 | < 5.30 | – | – | CNC(=O)CCSc1cc(NS(=O)(=O)c2cccs2)c2ccccc2c1O | –
3 | 5.24 | – | – | O=C(O)CCSc1cc(NS(=O)(=O)c2cccs2)c2ccccc2c1O | –
4 | 6.20 | > 70% | 5.96 | O=S(=O)(Nc1cc(Sc2nnn[nH]2)c(O)c2ccccc12)c1ccc(Cl)s1 | –
5 | 6.40 | > 70% | 5.87 | O=S(=O)(Nc1cc(Sc2nnn[nH]2)c(O)c2ccccc12)c1ccc2ccccc2c1 | –
6 | < 5.30 | – | – | CCSc1cc(NS(=O)(=O)c2cccs2)c2ccccc2c1O | –
7 | < 4.52 | – | – | O=S(=O)(Nc1cc(I)c(O)c2ccccc12)c1cccs1 | –
8 | – | – | – | CC(C)C[C@H](NC(=O)[C@H](Cc1ccccc1)NC(=O)c1cnccn1)B(O)O | inhibition [4]: 87%; inhibition [5]: inactive
9 | 5.61 | > 70% | 5.14 | O=S(=O)(Nc1cc(Sc2ncn[nH]2)c(O)c2ccccc12)c1ccc(-c2ccc(C(F)(F)F)cc2)cc1 | –
10 | 6.82 | > 70% | 5.38 | O=S(=O)(Nc1cc(Sc2ncn[nH]2)c(O)c2ccccc12)c1ccc(Oc2ccccc2)cc1 | –
11 | 6.64 | > 70% | 6.26 | O=S(=O)(Nc1cc(Sc2nnn[nH]2)c(O)c2ccccc12)c1ccc(-c2ccccc2)s1 | –
12 | 6.64 | > 70% | 5.70 | O=S(=O)(Nc1cc(Sc2nnn[nH]2)c(O)c2ccccc12)c1ccc(-c2ccc(F)cc2)cc1 | –
13 | < 5.30 | – | – | O=S(=O)(Nc1cc(SCCO)c(O)c2ccccc12)c1cccs1 | –
14 | 6.19 | > 70% | – | O=S(=O)(Nc1cc(Sc2ncn[nH]2)c(O)c2ccccc12)c1cccc2ccccc12 | inhibition [6]: < 70%
15 | 6.64 | > 70% | 5.73 | O=S(=O)(Nc1cc(Sc2nnn[nH]2)c(O)c2ccccc12)c1ccc(C2CCCCC2)cc1 | –
16 | 6.29 | > 70% | 6.70 | O=S(=O)(Nc1cc(Sc2nnn[nH]2)c(O)c2ccccc12)c1cccs1 | –
17 | < 5.30 | – | – | CN(C)C(=O)CCSc1cc(NS(=O)(=O)c2cccs2)c2ccccc2c1O | –
18 | < 4.00 | – | – | O=C(O)CSc1ccc(NS(=O)(=O)c2cccs2)c2ccccc12 | –
19 | < 4.52 | – | – | O=S(=O)(Nc1ccc(O)c2ccccc12)c1cccs1 | –
20 | 5.79 | > 70% | – | O=S(=O)(Nc1cc(Sc2ncn[nH]2)c(O)c2ccccc12)c1ccn(S(=O)(=O)c2ccccc2)c1 | inhibition [6]: < 70%
21 | < 5.30 | – | – | CCOc1cc(NS(=O)(=O)c2cccs2)c2ccccc2c1O | –

Row | pIC50 [1] | inhibition [2] | pIC50 [3] | SMILES | also measured
22 | 6.74 | > 70% | 5.63 | O=S(=O)(Nc1cc(Sc2ncn[nH]2)c(O)c2ccccc12)c1ccc(-c2ccc(F)cc2)cc1 | –
23 | < 4.00 | – | – | O=C(O)CS(=O)(=O)c1cc(NS(=O)(=O)c2cccs2)c2ccccc2c1O | –
24 | 6.32 | > 70% | 5.81 | O=S(=O)(Nc1cc(Sc2nnn[nH]2)c(O)c2ccccc12)c1ccc(-c2ccccn2)s1 | –
25 | 6.27 | > 70% | 6.24 | O=S(=O)(Nc1cc(Sc2nnn[nH]2)c(O)c2ccccc12)c1ccc(Cl)c(Cl)c1 | –
26 | 5.71 | > 70% | – | O=S(=O)(Nc1cc(Sc2ncn[nH]2)c(O)c2ccccc12)c1ccc(S(=O)(=O)c2ccccc2)s1 | inhibition [6]: < 70%
27 | 6.14 | > 70% | 5.63 | O=S(=O)(Nc1cc(Sc2ncn[nH]2)c(O)c2ccccc12)c1ccc(-c2ccccc2)s1 | –
28 | 6.55 | > 70% | 5.37 | O=S(=O)(Nc1cc(Sc2ncn[nH]2)c(O)c2ccccc12)c1ccc(-c2ccccc2)cc1 | –
29 | < 4.52 | – | – | O=S(=O)(Nc1cc(Br)c(O)c2ccccc12)c1cccs1 | –
30 | 6.40 | > 70% | 5.55 | COc1ccc(-c2ccc(S(=O)(=O)Nc3cc(Sc4nnn[nH]4)c(O)c4ccccc34)cc2)cc1 | –
31 | – | > 70% | – | O=S(=O)(Nc1cc(Sc2ncn[nH]2)c(O)c2ccccc12)c1cccs1 | inhibition [6]: < 70%
32 | 6.33 | > 70% | 5.84 | CCCCCc1ccc(S(=O)(=O)Nc2cc(Sc3nnn[nH]3)c(O)c3ccccc23)cc1 | –
33 | 6.66 | > 70% | 5.32 | O=S(=O)(Nc1cc(Sc2nnn[nH]2)c(O)c2ccccc12)c1ccc(-c2ccccc2)cc1 | –
34 | 6.66 | > 70% | 5.89 | O=S(=O)(Nc1cc(Sc2nnn[nH]2)c(O)c2ccccc12)c1ccc(Oc2ccccc2)cc1 | –
35 | 6.52 | > 70% | 5.70 | O=S(=O)(Nc1cc(Sc2ncn[nH]2)c(O)c2ccccc12)c1ccc2ccccc2c1 | –
36 | 6.22 | > 70% | 5.86 | O=S(=O)(Nc1cc(Sc2nnn[nH]2)c(O)c2ccccc12)c1ccccc1 | –
37 | 6.24 | > 70% | 6.12 | O=S(=O)(Nc1cc(Sc2nnn[nH]2)c(O)c2ccccc12)c1ccc(Cl)cc1 | –
38 | < 4.52 | – | – | O=S(=O)(Nc1cc(Cl)c(O)c2ccccc12)c1cccs1 | –
39 | 5.39 | > 70% | – | O=C(O)c1ccccc1Sc1cc(NS(=O)(=O)c2cccs2)c2ccccc2c1O | inhibition [6]: < 70%
40 | 5.38 | > 70% | – | Cn1nnnc1Sc1cc(NS(=O)(=O)c2cccs2)c2ccccc2c1O | inhibition [6]: < 70%
41 | < 4.00 | – | – | O=C(O)COc1cc(NS(=O)(=O)c2cccs2)c2ccccc2c1O | –
42 | < 5.00 | – | – | CCOC(=O)CSc1cc(NS(=O)(=O)c2cccs2)c2ccccc2c1O | –

Row | SMILES | pIC50 [1] | inhibition [2] | pIC50 [3] | also measured
43 | O=C(O)CSc1cc(NS(=O)(=O)c2cccs2)c2ccccc2c1O | 5.52 | > 70% | – | inhibition [6]: < 70%; pIC50 [7]: 5.09; pIC50 [8]: 5.14; pIC50 [9]: 5.45; inhibition [4]: 68%; inhibition [10]: Active
44 | O=S(=O)(Nc1cc(Sc2nnn[nH]2)c(O)c2ccccc12)c1ccc(-c2ccc(C(F)(F)F)cc2)cc1 | 6.06 | > 70% | 5.94 | pIC50 [8]: 6.00; pIC50 [9]: 6.36; inhibition [11]: Dose-dependent effect; pIC50 [12]: 4.77; inhibition [4]: 73%; inhibition [10]: Active; pIC50 [13]: 4.81
